# Experimental data taken from ChEMBL document CHEMBL4382272, “A Curcumin Degradation Product, 7-Norcyclopentadione, Formed by Aryl Migration and Loss of a Carbon from the Heptadienedione Chain” (J Nat Prod, 2018).
# Legend:
# [1] = Drug level treated with deuterated-demethoxy curcumin assessed as horseradish peroxidase-mediated oxidation at 50 uM after 1 hr in presence of H2O2 by LC-MS analysis; assay type: ADME; settings: armoracia rusticana
# Outline: (§1)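 HRP/H2O2 oxidation in 1 mL of 20 mM NH4OAc, pH 8, with 50 μM curcuminoid and 2.5 × 10−6 U horseradish peroxidase. H2O2 (40 μM) started the reaction, which ran 1 h at 37 °C. An aliquot was injected directly for negative-ion LC-MS.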
# [2] = Drug metabolism assessed as horseradish peroxidase-mediated oxidation by measuring bisdemethoxy-7-Norcyclopentadione formation at 50 uM after 1 hr in presence of H2O2 by LC-MS analysis; assay type: ADME; settings: armoracia rusticana; outline: as §1
# [3] = Drug level in pH 7.4 buffer containing 50% H218O treated with curcumin at 50 uM by LC-MS analysis; assay type: physicochemical; settings: pH 7.4, 50 µM
# Outline: (§2)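 Oxygen-18 labelling in 200 μL of 20 mM NH4HCO3, pH 7.4, made with a 1:1 mix of H2O and H218O (97%). Curcumin was added at 50 μM and incubated 1 h at 37 °C. Aliquots went to negative-ion LC-MS without extraction.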
# [4] = Drug level treated with curcumin at 50 uM by LC-MS analysis; assay type: physicochemical
# [5] = Drug metabolism in pH 7.4 buffer treated with curcumin at 50 uM by LC-MS analysis
# [6] = Drug level in PMA-stimulated mouse RAW264.7 cells treated with curcumin at 10 uM after 30 mins by LC-MS analysis; assay type: ADME, cell-based; settings: raw264.7, 0.5 h
# Outline: (§3)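 RAW264.7 cells grown in DMEM with 10% FBS, seeded at 400 000 cells/well and attached overnight. They got PMA (stimulated lines) or EtOH vehicle for 5 min, then the test compound at 10 μM for 30 min. Supernatants were extracted on HLB cartridges, eluted with MeOH, dried under N2 and redissolved in MeCN/H2O 1:1. Analysis was negative-ion ESI LC-MS/MS in SRM mode.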
# [7] = Drug level in mouse RAW264.7 cells treated with curcumin at 10 uM after 30 mins by LC-MS analysis; assay type: ADME, cell-based; settings: raw264.7, 0.5 h; outline: as §3
# [8] = Drug metabolism in pH 7.4 buffer assessed as auto-oxidation by measuring 7-Norcyclopentadione formation at 50 uM by LC-MS analysis
# [9] = Drug metabolism assessed as auto-oxidation by measuring 7-Norcyclopentadione formation at 50 uM by LC-MS analysis
# [10] = Drug metabolism in PMA-stimulated mouse RAW264.7 cells assessed as auto-oxidation by measuring 7-Norcyclopentadione formation at 10 uM after 30 mins by LC-MS analysis; assay type: ADME, cell-based; settings: raw264.7, 0.5 h; outline: as §3
# [11] = Drug metabolism in pH 7.4 buffer containing 50% H218O assessed as auto-oxidation by measuring 7-Norcyclopentadione formation at 50 uM by LC-MS analysis; outline: as §2
# [12] = Drug level treated with demethoxy curcumin assessed as horseradish peroxidase-mediated oxidation at 50 uM after 1 hr in presence of H2O2 by LC-MS analysis; assay type: ADME; settings: armoracia rusticana; outline: as §1
# [13] = Drug level in mouse RAW264.7 cells treated with 4'-O-methylcurcumin at 10 uM after 30 mins by LC-MS analysis; assay type: ADME, cell-based; settings: raw264.7, 0.5 h; outline: as §3
# [14] = Drug level in PMA-stimulated mouse RAW264.7 cells treated with 4'-O-methylcurcumin at 10 uM after 30 mins by LC-MS analysis; assay type: ADME, cell-based; settings: raw264.7, 0.5 h; outline: as §3
# [15] = Drug metabolism assessed as horseradish peroxidase-mediated oxidation by measuring demethoxy-7-Norcyclopentadione formation at 50 uM after 1 hr in presence of H2O2 by LC-MS analysis; assay type: ADME; settings: armoracia rusticana; outline: as §1
# [16] = Drug metabolism assessed as horseradish peroxidase-mediated oxidation by measuring deuterated-demethoxy-7-Norcyclopentadione formation at 50 uM after 1 hr in presence of H2O2 by LC-MS analysis; assay type: ADME; settings: armoracia rusticana; outline: as §1
# [17] = Drug metabolism in PMA-stimulated mouse RAW264.7 cells assessed as auto-oxidation by measuring 4''-O-methyl-7-norcyclopentadione formation at 10 uM after 30 mins by LC-MS analysis; assay type: ADME, cell-based; settings: raw264.7, 0.5 h; outline: as §3
smiles,measurement,setting,value
[2H]c1c([2H])c(C(O)C2C(=O)C=C(O)C2c2ccc(O)c(OC)c2)c([2H])c([2H])c1O (configuration not stated),Drug metabolism,[1],Metabolite_Detected
O=C(/C=C/c1ccc(O)cc1)CC(=O)/C=C/c1ccc(O)cc1 [BISDEMETHOXYCURCUMIN],Drug metabolism,[2],Metabolite_Notdetected
COc1cc(C(O)C2C(=O)C=C(O)C2c2ccc(O)c(OC)c2)ccc1O (configuration not stated),Drug metabolism,[3],Metabolite_Detected
same,Drug metabolism,[4],Metabolite_Detected
same,Drug metabolism,[5],Metabolite detected
same,Drug metabolism,[6],Metabolite_Detected
same,Drug metabolism,[7],Metabolite_Detected
COc1cc(/C=C/C(=O)CC(=O)/C=C/c2ccc(O)c(OC)c2)ccc1O [CURCUMIN],Drug metabolism,[8],Metabolite detected
same,Drug metabolism,[9],Metabolite detected
same,Drug metabolism,[10],Metabolite_Detected
same,Drug metabolism,[11],Metabolite detected
COc1cc(C2C(O)=CC(=O)C2C(O)c2ccc(O)cc2)ccc1O (configuration not stated),Drug metabolism,[12],Metabolite_Detected
COc1cc(C2C(O)=CC(=O)C2C(O)c2ccc(OC)c(OC)c2)ccc1O (configuration not stated),Drug metabolism,[13],Metabolite_Detected
same,Drug metabolism,[14],Metabolite_Detected
COc1cc(/C=C/C(=O)CC(=O)/C=C/c2ccc(O)cc2)ccc1O,Drug metabolism,[15],Metabolite_Detected
[2H]c1c([2H])c(/C=C/C(=O)CC(=O)/C=C/c2ccc(O)c(OC)c2)c([2H])c([2H])c1O,Drug metabolism,[16],Metabolite_Detected
COc1cc(/C=C/C(=O)/C=C(O)/C=C/c2ccc(OC)c(OC)c2)ccc1O,Drug metabolism,[17],Metabolite_Detected
